ChEMBL document CHEMBL1255219, “Discovery of a β-d-2'-deoxy-2'-α-fluoro-2'-β-C-methyluridine nucleotide prodrug (PSI-7977) for the treatment of hepatitis C virus” (J Med Chem, 2010)

Columns and labels:
Hepatitis C virus [1] = assay: Antiviral activity against HCV infected in human clone A cells; format: functional, Hepacivirus hominis; settings: Hepatitis C virus
Outline: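 Clone A replicon cells seeded at 1500 cells/well. Compounds serially diluted in G418-free culture medium and added, then incubated 4 days at 37 °C in 5% CO2. HCV RNA quantified by real-time RT-PCR as ΔCt relative to the mean no-drug control.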

Rattus norvegicus [2] = assay: AUC (0 to infinity) in rat liver assessed as 2'-F-2'-C-Methyluridine-5''-TP level at 50 mg/kg, po; format: ADME, organism-based; design: time infinity, dose 50 mg/kg, route oral; settings: in vivo
Outline: (§1)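 Rats given a single oral gavage dose of 50 mg/kg in 0.5% carboxymethylcellulose sodium, 5 mL/kg. Livers taken at 0.5, 1, 2, 4, 6 and 12 h after CO2 sacrifice and ice-cold saline perfusion, then snap-frozen. Homogenized in 3 volumes of cold 70% methanol with 20 mM EDTA/EGTA. Triphosphate measured by LC/MS/MS (ESI, MRM negative mode), noncompartmental analysis.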

Rattus norvegicus [3] = assay: AUC (0 to t) in rat liver assessed as 2'-F-2'-C-Methyluridine-5''-TP level at 50 mg/kg, po; format: ADME, organism-based; design: dose 50 mg/kg, route oral; settings: in vivo; outline: as §1
Rattus norvegicus [4] = assay: Cmax in rat liver assessed as 2'-F-2'-C-Methyluridine-5''-TP level at 50 mg/kg, po; format: ADME, organism-based; design: dose 50 mg/kg, route oral; settings: in vivo; outline: as §1
Rattus norvegicus [5] = assay: Tmax in rat liver assessed as 2'-F-2'-C-Methyluridine-5''-TP level at 50 mg/kg, po; format: ADME, organism-based; design: dose 50 mg/kg, route oral; settings: in vivo; outline: as §1
[6] = Half life in human liver S9 fraction at 100 uM; format: ADME, subcellular
Outline: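 Compound at 100 μM in 50 mM K2HPO4 pH 7.4 with 5 mM MgCl2. Started with 4 mg/mL human liver S9 at 37 °C. Samples at 0–24 h quenched with acetonitrile. Parent remaining measured by LC/MS/MS peak area relative to 0 h, and half-life calculated.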

[7] = Half life in simulated intestinal fluid of pH 7.5 at 50 ug/mL; format: physicochemical
Outline: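 Compound at 50 μg/mL in simulated gastric fluid (pH 1.2) or simulated intestinal fluid (pH 7.5), 37 °C, 20 h. Injected by reverse-phase HPLC every 2 h, peak area at 260 nm.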

[8] = Half life in simulated gastric fluid at pH 1.2 at 50 ug/mL; format: physicochemical
Outline: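 Compound at 50 μg/mL in simulated gastric fluid (pH 1.2) or simulated intestinal fluid (pH 7.5), 37 °C, 20 h. Injected by reverse-phase HPLC every 2 h, peak area at 260 nm. Percent parent remaining relative to 0 h, giving half-life.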

Hepatitis C virus [9] = assay: Antiviral activity against HCV infected in human clone A cells assessed as inhibition of cellular rRNA replication at 50 uM; format: functional, Hepacivirus hominis
[10] = Cmax in dog plasma at 50 mg/kg, po qd for 4 days; format: ADME, organism-based, Canis lupus familiaris; design: dose 50 mg/kg, route oral
Outline: (§2)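 Oral gavage (dog gastric, monkey nasogastric), 50 mg/kg in 20% w/v hydroxypropyl-β-cyclodextrin in water, 2.5 mL/kg, once daily for 4 consecutive days. Blood sampled into K2EDTA at 1, 2, 4, 6, 12 and 24 h postdose on day 3. Prodrug in plasma quantified by LC/MS/MS, noncompartmental analysis.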

[11] = Tmax in dog plasma at 50 mg/kg, po qd for 4 days; format: ADME, organism-based, Canis lupus familiaris; design: dose 50 mg/kg, route oral; outline: as §2
[12] = AUC (0 to infinity) in dog plasma at 50 mg/kg, po qd for 4 days; format: ADME, organism-based, Canis lupus familiaris; design: time infinity, dose 50 mg/kg, route oral; outline: as §2
Canis familiaris [13] = assay: Metabolic stability in dog liver assessed as prodrug level at 50 mg/kg, po; format: ADME, organism-based, Canis lupus familiaris; design: dose 50 mg/kg, route oral; settings: in vivo
Outline: (§3)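 Dogs and cynomolgus monkeys gavaged once daily with 50 mg/kg in 20% w/v hydroxypropyl-β-cyclodextrin for 4 days. At 4 h postdose on day 4, under pentobarbital, the liver was perfused with ice-cold saline via a portal cannula. Five lobe samples were snap-frozen and homogenized in 3 volumes of cold 70% methanol with 20 mM EDTA/EGTA. Prodrug and triphosphate measured by LC/MS/MS.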

[14] = AUC (0 to t) in dog plasma at 50 mg/kg, po qd for 4 days; format: ADME, organism-based, Canis lupus familiaris; design: dose 50 mg/kg, route oral; outline: as §2
Canis familiaris [15] = assay: Metabolic stability in dog liver assessed as 2'-F-2'-C-Methyluridine-5''-triphosphate level at 50 mg/kg, po; format: ADME, organism-based, Canis lupus familiaris; design: dose 50 mg/kg, route oral; settings: in vivo; outline: as §3
[16] = Cmax in cynomolgus monkey plasma at 50 mg/kg, po qd for 4 days; format: ADME, organism-based, Macaca fascicularis; design: dose 50 mg/kg, route oral; outline: as §2
[17] = Tmax in cynomolgus monkey plasma at 50 mg/kg, po qd for 4 days; format: ADME, organism-based, Macaca fascicularis; design: dose 50 mg/kg, route oral; outline: as §2
[18] = AUC (0 to infinity) in cynomolgus monkey plasma at 50 mg/kg, po qd for 4 days; format: ADME, organism-based, Macaca fascicularis; design: time infinity, dose 50 mg/kg, route oral; outline: as §2
[19] = AUC (0 to t) in cynomolgus monkey plasma at 50 mg/kg, po qd for 4 days; format: ADME, organism-based, Macaca fascicularis; design: dose 50 mg/kg, route oral; outline: as §2
Cynomolgus monkey [20] = assay: Metabolic stability in cynomolgus monkey liver assessed as prodrug level at 50 mg/kg, po; format: ADME, organism-based, Macaca fascicularis; design: dose 50 mg/kg, route oral; settings: in vivo; outline: as §3
Cynomolgus monkey [21] = assay: Metabolic stability in cynomolgus monkey liver assessed as 2'-F-2'-C-Methyluridine-5''-triphosphate level at 50 mg/kg, po; format: ADME, organism-based, Macaca fascicularis; design: dose 50 mg/kg, route oral; settings: in vivo; outline: as §3
[22] = Permeability by PAMPA assay; format: ADME; settings: read-out: permeability
Outline: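 PAMPA with a lecithin-in-dodecane (20 mg/mL) coated filter donor. Donor held 200 μg/mL compound in PBS pH 7.4 with 2% DMSO; acceptor held PBS with 2% DMSO. Left 24 h. Donor and acceptor concentrations measured by LC/MS/MS (MRM), and Pe calculated from concentrations, volumes, filter area and time.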

[23] = Cytotoxicity against HuH7 cells at 100 uM; format: cell-based; settings: human, huh-7, 100 µM
Outline: (§4)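 Huh7, HepG2 and BxPC3 cells at 2 × 10^3 per well, CEM at 5 × 10^3 per well. Compound serially diluted from 100 μM, 8 days at 37 °C. MTS added for 2 h, absorbance read at 490 nm with medium-only blanks. CC50 taken relative to untreated cells.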

HepG2 = assay: Cytotoxicity against human HepG2 cells at 100 uM; format: cell-based; settings: hepg2, 100 µM; outline: as §4
[24] = Cytotoxicity against human BxPC3 cells at 100 uM; format: cell-based; settings: bxpc-3, 100 µM; outline: as §4
CCRF-CEM = assay: Cytotoxicity against human CEM cells at 100 uM; format: cell-based; outline: as §4
Rattus norvegicus [25] = assay: Toxicity in rat assessed as mortality at 50 to 1800 mg/kg, po after 14 days; format: organism-based; design: dose 50-1800 mg/kg, route oral; settings: in vivo, 336 h
Outline: (§5)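 Rats (CD SD, 4–5 weeks, 76–100 g) given a single oral dose of 50, 300 or 1800 mg/kg, or vehicle (30% PEG400/30% Tween 20/20% corn oil/20% water). Observed daily for 14 days with daily body weights. Necropsy on day 15 with macroscopic examination and liver and paired kidney weights.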

Rattus norvegicus [26] = assay: Toxicity in rat assessed as change in body weight at 50 to 1800 mg/kg, po after 14 days; format: organism-based; design: dose 50-1800 mg/kg, route oral; settings: in vivo, 336 h; outline: as §5
Rattus norvegicus [27] = assay: Toxicity in rat assessed as change in liver weight at 50 to 1800 mg/kg, po after 14 days; format: organism-based; design: dose 50-1800 mg/kg, route oral; settings: in vivo, 336 h; outline: as §5
Rattus norvegicus [28] = assay: Toxicity in rat assessed as change in kidney weight at 50 to 1800 mg/kg, po after 14 days; format: organism-based; design: dose 50-1800 mg/kg, route oral; settings: in vivo, 336 h; outline: as §5
Rattus norvegicus [29] = assay: Toxicity in rat assessed as change in macroscopic pathology at 50 to 1800 mg/kg, po after 14 days; format: organism-based; design: dose 50-1800 mg/kg, route oral; settings: in vivo, 336 h; outline: as §5
Homo sapiens = species: Homo sapiens; assay: Half life in human plasma at 100 uM
[30] = Cytotoxicity against human myeloid progenitor cells after 14 to 16 days
[31] = Cytotoxicity against human erythroid progenitor cells after 14 to 16 days

Structure (SMILES)	EC90 (Hepatitis C virus [1]) [µM]	AUC (Rattus norvegicus [2]) [ng·h/g]	AUC (Rattus norvegicus [3]) [ng·h/g]	Cmax (Rattus norvegicus [4]) [ng/g]	Tmax (Rattus norvegicus [5]) [h]	half-life at 100 µM [6] [h]	half-life at 50 ug/mL [7] [h]	half-life at 50 ug/mL [8] [h]	inhibition at 50 µM (Hepatitis C virus [9]) [%]	Cmax [10] [ng/mL]	Tmax [11] [h]	AUC(0-inf) [12] [ng·h/mL]	Drug uptake (Canis familiaris [13]) [ng/g]	AUC(0-t) at 96 h [14] [ng·h/mL]	Drug uptake (Canis familiaris [15]) [ng/g]	Cmax [16] [ng/mL]	Tmax [17] [h]	Drug uptake (Cynomolgus monkey [20]) [ng/g]	Papp [22] [×10⁻⁶ cm/s]	Activity [23]	further results
COC(=O)[C@H](C)NP(=O)(OC[C@H]1O[C@@H](n2ccc(=O)[nH]c2=O)[C@](C)(F)[C@@H]1O)Oc1ccccc1 (some centres not stated)	0.91	18968	14206	1985	6	0.18	> 20	15.5	0	317	1	420	5.24	418	4960	19	0.25	4.66	0.007	Non-toxic	AUC(0-inf) [18]: 34 ng·h/mL; AUC(0-t) at 96 h [19]: 27 ng·h/mL; Drug uptake (Cynomolgus monkey [21]): 26 ng/g; Activity (HepG2): Non-toxic; Activity [24]: Non-toxic; Activity (CCRF-CEM): Non-toxic; Activity (Rattus norvegicus [25]): Non-toxic; Activity (Rattus norvegicus [26]): Non-toxic; Activity (Rattus norvegicus [27]): Non-toxic; Activity (Rattus norvegicus [28]): Non-toxic; Activity (Rattus norvegicus [29]): Non-toxic; half-life at 100 µM (Homo sapiens): 16.7 h; IC50 [30]: > 50 µM; IC50 [31]: > 50 µM
CC(C)OC(=O)[C@H](C)NP(=O)(OC[C@H]1O[C@@H](n2ccc(=O)[nH]c2=O)[C@](C)(F)[C@@H]1O)Oc1ccccc1 (some centres not stated)	0.52	18080	16796	1934	4	0.57	–	22	25.9	6180	0.5	6900	612	6890	10560	33	1	177	0.046	Non-toxic	AUC(0-inf) [18]: 170 ng·h/mL; AUC(0-t) at 96 h [19]: 86 ng·h/mL; Drug uptake (Cynomolgus monkey [21]): 57 ng/g; Activity (HepG2): Non-toxic; Activity [24]: Non-toxic; Activity (CCRF-CEM): Non-toxic; Activity (Rattus norvegicus [25]): Non-toxic; Activity (Rattus norvegicus [26]): Non-toxic; Activity (Rattus norvegicus [27]): Non-toxic; Activity (Rattus norvegicus [28]): Non-toxic; Activity (Rattus norvegicus [29]): Non-toxic; IC50 [30]: > 50 µM; IC50 [31]: > 50 µM
C[C@H](NP(=O)(OC[C@H]1O[C@@H](n2ccc(=O)[nH]c2=O)[C@](C)(F)[C@@H]1O)Oc1ccc(F)cc1)C(=O)OC1CCCCC1 (some centres not stated)	0.04	9888	8937	716	4	0.18	> 20	20	52.1	36	0.25	62	8.72	54	476	1.8	6	13	0.488	Non-toxic	Activity (HepG2): Non-toxic; Activity [24]: Non-toxic; Activity (CCRF-CEM): Non-toxic; Activity (Rattus norvegicus [25]): Non-toxic; Activity (Rattus norvegicus [26]): Non-toxic; Activity (Rattus norvegicus [27]): Non-toxic; Activity (Rattus norvegicus [28]): Non-toxic; Activity (Rattus norvegicus [29]): Non-toxic; half-life at 100 µM (Homo sapiens): > 24 h; IC50 [30]: 30 µM; IC50 [31]: 37 µM
CC(C)OC(=O)[C@H](C)NP(=O)(OC[C@H]1O[C@@H](n2ccc(=O)[nH]c2=O)[C@](C)(F)[C@@H]1O)Oc1ccc(Cl)cc1 (some centres not stated)	0.42	8468	5143	339	1	0.35	> 20	> 20	0	–	–	–	–	–	–	–	–	–	–	–	half-life at 100 µM (Homo sapiens): > 24 h
